Measurements reported in ChEMBL document CHEMBL1127376, “Agents combining thromboxane receptor antagonism with thromboxane synthase inhibition: [[[2-(1H-imidazol-1-yl)ethylidene]amino]oxy]alkanoic acids” (J Med Chem, 1994).

What was measured:
[1] = biological target: T1, Thromboxane-A synthase (Rattus norvegicus) (UniProt P49430); assay: Tested for the in vitro inhibition of thromboxane-A2 synthase in rat whole blood during clotting at 37 degrees Celsius at >1 uM; format: tissue-based
T1 sequence (whole entry): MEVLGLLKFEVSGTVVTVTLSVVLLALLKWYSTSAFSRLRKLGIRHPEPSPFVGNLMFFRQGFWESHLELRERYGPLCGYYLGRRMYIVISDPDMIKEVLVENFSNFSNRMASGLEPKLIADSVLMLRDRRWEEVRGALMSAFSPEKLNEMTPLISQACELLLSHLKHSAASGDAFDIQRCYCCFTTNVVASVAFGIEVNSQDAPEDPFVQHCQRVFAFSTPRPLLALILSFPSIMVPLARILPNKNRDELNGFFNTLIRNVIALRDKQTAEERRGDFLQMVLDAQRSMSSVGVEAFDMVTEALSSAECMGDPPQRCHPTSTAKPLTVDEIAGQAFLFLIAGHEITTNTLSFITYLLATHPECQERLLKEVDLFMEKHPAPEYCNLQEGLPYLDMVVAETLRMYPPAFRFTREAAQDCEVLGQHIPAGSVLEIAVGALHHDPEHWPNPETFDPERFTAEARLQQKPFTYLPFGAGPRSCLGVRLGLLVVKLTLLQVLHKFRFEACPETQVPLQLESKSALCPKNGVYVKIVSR
How it was run: (§1)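 Rat whole blood allowed to clot 1 h at 37 °C with test agent, then spun for serum, stored -20 °C. Serum TxB2 measured by RIA with [3H]TxB2 and rabbit antiserum, incubated 16–24 h at 4 °C, charcoal separation, scintillation counting.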

Thromboxane A2 receptor = biological target: T2, Thromboxane A2 receptor (Homo sapiens, UniProt P21731); assay: In vitro thromboxane-A2 receptor binding affinity to displace by 50% [3H]-SQ 29548 binding from washed human platelets
T2 sequence (P21731 whole entry): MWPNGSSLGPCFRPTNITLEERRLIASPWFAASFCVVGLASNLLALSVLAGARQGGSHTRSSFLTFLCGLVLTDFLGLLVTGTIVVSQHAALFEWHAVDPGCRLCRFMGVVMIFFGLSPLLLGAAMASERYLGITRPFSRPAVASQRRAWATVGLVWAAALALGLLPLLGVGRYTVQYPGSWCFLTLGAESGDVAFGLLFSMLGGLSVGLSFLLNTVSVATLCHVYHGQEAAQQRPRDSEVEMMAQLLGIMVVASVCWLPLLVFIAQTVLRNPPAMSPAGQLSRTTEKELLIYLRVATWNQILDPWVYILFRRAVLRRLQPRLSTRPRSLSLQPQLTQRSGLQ

Thromboxane-A synthase = biological target: T3, Thromboxane-A synthase (Rattus norvegicus, UniProt P49430); assay: In vitro inhibition of thromboxane-A2 synthase in rat whole blood during clotting at 37 degrees Centigrade; format: tissue-based; how it was run: as §1
T3 sequence (P49430 whole entry): T1 sequence (whole entry)

[2] = biological target: T1, Thromboxane-A synthase (Rattus norvegicus); assay: Tested for in vitro inhibition of TxA synthase in rat whole blood at 1 uM; format: tissue-based
Homo sapiens = organism: Homo sapiens; assay: Tested in vitro for the umolar concentration required to inhibit U-46,619-induced platelet aggregation in human platelet rich plasma (PRP); format: functional
How it was run: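 Citrated human blood (3.8%, 9:1), PRP by centrifugation. PRP preincubated 5 min at 37 °C with vehicle or compound, then challenged with a submaximal U46619 concentration chosen from a concentration–response curve. Aggregation followed by photoelectric aggregometry.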

SMILES	inhibition [1]	IC50 (Thromboxane A2 receptor)	IC50 (Thromboxane-A synthase)	inhibition [2]	IC50 (Homo sapiens)
CS(=O)(=O)c1ccc(CC(/C(=N/OCCCCC(=O)O)C2CCCCC2)n2ccnc2)cc1 (centres undefined)	32%	230 nM	> 1000 nM	–	–
CCCCCC/C(Cn1ccnc1)=N/OCCCCC(=O)O	–	12200 nM	40 nM	–	–
CCCCCC/C(Cn1ccnc1)=N\OCCCCC(=O)O	–	19700 nM	360 nM	–	–
O=C(O)CCCO/N=C(\Cn1ccnc1)C1CCCCC1	–	> 100000 nM	> 1000 nM	8%	–
O=C(O)CCCCO/N=C(\C1CCCCC1)C(Cc1cccc(F)c1)n1ccnc1 (centres undefined)	–	30 nM	270 nM	–	–
Cc1ccc(CC(/C(=N/OCCCCC(=O)O)C2CCCCC2)n2ccnc2)cc1 (centres undefined)	–	70 nM	140 nM	–	–
O=C(O)CCCO/N=C(/Cn1ccnc1)C1CCCCC1	–	49300 nM	> 1000 nM	44%	–
CSc1ccc(/C(=N\OCCCCC(=O)O)C(Cc2ccccc2)n2ccnc2)cc1 (centres undefined)	49%	7500 nM	> 1000 nM	–	–
CC(C)(CCCO/N=C(\c1ccccc1)C(Cc1ccccc1)n1ccnc1)C(=O)O (centres undefined)	–	4160 nM	760 nM	–	–
O=C(O)COCCO/N=C(\c1ccccc1)C(Cc1ccccc1)n1ccnc1 (centres undefined)	28%	880 nM	> 1000 nM	–	–
O=C(O)CCCCCO/N=C(\Cn1ccnc1)C1CCCCC1	–	23900 nM	> 1000 nM	19%	–
O=C(O)CCCCO/N=C(\C1CCCCC1)C(Cc1ccccc1F)n1ccnc1 (centres undefined)	–	300 nM	350 nM	–	–
O=C(O)CCCCO/N=C(\C1CCCCC1)C(Cc1ccccn1)n1ccnc1 (centres undefined)	–	3280 nM	300 nM	–	–
O=C(CCCCO/N=C(\C1CCCCC1)C(Cc1ccccc1)n1ccnc1)NO (centres undefined)	–	520 nM	710 nM	–	–
O=C(O)CCCCO/N=C(/C1CCCCC1)C(Cc1ccccc1)n1ccnc1 (centres undefined)	–	970 nM	100 nM	–	–
O=C(O)CCCCO/N=C(\Cn1ccnc1)C1CCCCC1	–	53100 nM	40 nM	–	2440 nM
O=C(O)CCCCO/N=C(\C1CCCCC1)C(Cc1ccc(F)cc1)n1ccnc1 (centres undefined)	–	20 nM	370 nM	–	300 nM
O=C(O)CCCCO/N=C(/c1ccccc1)C(Cc1ccccc1)n1ccnc1 (centres undefined)	–	1160 nM	20 nM	–	2100 nM
O=C(O)CCCCO/N=C(\C1CCCCC1)C(Cc1ccc(C(F)(F)F)cc1)n1ccnc1 (centres undefined)	–	50 nM	900 nM	–	–
CC(/C(=N\OCCCCC(=O)O)c1ccccc1)n1ccnc1 (centres undefined)	–	295000 nM	160 nM	–	–
O=C(O)CCCCO/N=C(\C1CCCCC1)C(CC1CCCCC1)n1ccnc1 (centres undefined)	43%	1900 nM	> 1000 nM	–	–
O=C(O)CCCCO/N=C(\c1ccccc1)C(Cc1ccc(Cl)cc1)n1ccnc1 (centres undefined)	–	40 nM	890 nM	–	–
O=C(O)/C=C/CCO/N=C(\c1ccccc1)C(Cc1ccccc1)n1ccnc1 (centres undefined)	26%	120 nM	> 1000 nM	–	–
O=C(O)CCCCO/N=C(/c1ccccc1)C(Cc1ccc(Cl)cc1)n1ccnc1 (centres undefined)	–	170 nM	250 nM	–	–
CCOC(=O)CCCCO/N=C(\C1CCCCC1)C(Cc1ccccc1)n1ccnc1 (centres undefined)	–	1300 nM	430 nM	–	–
O=C(O)CCCCO/N=C(/Cn1ccnc1)C1CCCCC1	–	27300 nM	640 nM	–	–

SMILES	inhibition [1]	IC50 (Thromboxane A2 receptor)	IC50 (Thromboxane-A synthase)	inhibition [2]	IC50 (Homo sapiens)
O=C(O)CCCO/N=C(\Cn1ccnc1)c1ccccc1	–	> 100000 nM	> 1000 nM	17%	–
O=C(O)CCCCO/N=C(\c1ccc(Br)cc1)C(Cc1ccccc1)n1ccnc1 (centres undefined)	15%	2390 nM	> 1000 nM	–	–
O=C(O)CCCCO/N=C(/Cn1ccnc1)c1ccccc1	–	46200 nM	270 nM	–	–
O=C(O)CCCCO/N=C(\c1ccccc1)C(Cc1ccc(F)cc1)n1ccnc1 (centres undefined)	–	40 nM	390 nM	–	210 nM
O=C(O)CCCCO/N=C(\c1ccccc1)C(Cc1ccccc1)n1ccnc1 (centres undefined)	–	170 nM	50 nM	–	370 nM
COc1ccc(CC(/C(=N/OCCCCC(=O)O)C2CCCCC2)n2ccnc2)cc1 (centres undefined)	–	70 nM	320 nM	–	–
O=C(O)Cc1ccc(CCNS(=O)(=O)c2ccc(Cl)cc2)cc1 [DALTROBAN]	–	–	> 100000 nM	–	–
O=C(O)CCCCCO/N=C(\c1ccccc1)C(Cc1ccccc1)n1ccnc1 (centres undefined)	–	160 nM	1100 nM	–	–
CC(/C(=N/OCCCCC(=O)O)c1ccccc1)n1ccnc1 (centres undefined)	37%	73000 nM	> 1000 nM	–	–
O=C(O)CCCCO/N=C(/c1cccnc1)c1cccc(C(F)(F)F)c1 [RIDOGREL]	–	2100 nM	30 nM	–	3300 nM
O=C(O)/C=C/CCCO/N=C(\c1ccccc1)C(Cc1ccccc1)n1ccnc1 (centres undefined)	47%	1040 nM	> 1000 nM	–	–
O=C(O)CCCCO/N=C(\Cn1ccnc1)c1ccccc1	–	14700 nM	170 nM	–	–
O=C(O)/C=C/c1ccc(Cn2ccnc2)cc1 [OZAGREL]	–	> 100000 nM	–	–	–
CC(C)(CCO/N=C(\c1ccccc1)C(Cc1ccccc1)n1ccnc1)CC(=O)O (centres undefined)	–	230 nM	530 nM	–	–
O=C(O)CCCCO/N=C(/C1CCCCC1)C(Cc1cccc(F)c1)n1ccnc1 (centres undefined)	–	140 nM	250 nM	–	–
CS(=O)(=O)c1ccc(/C(=N\OCCCCC(=O)O)C(Cc2ccccc2)n2ccnc2)cc1 (centres undefined)	12%	21000 nM	> 1000 nM	–	–
O=C(O)CCCCO/N=C(\C1CCCCC1)C(Cc1cnccn1)n1ccnc1 (centres undefined)	–	190 nM	70 nM	–	–
CCCCCC/C(=N\OCCCCC(=O)O)C(Cc1ccccc1)n1ccnc1 (centres undefined)	–	3000 nM	50 nM	–	–
O=C(O)CCCCCO/N=C(/c1ccccc1)C(Cc1ccccc1)n1ccnc1 (centres undefined)	26%	970 nM	> 1000 nM	–	–
O=C(O)CCCCO/N=C(\C1CCCCC1)C(Cc1ccccc1)n1ccnc1 (centres undefined)	–	80 nM	60 nM	–	440 nM
O=C(O)CCCCO/N=C(\Cn1ccnc1)c1cccnc1	–	> 100000 nM	> 1000 nM	24%	–
O=C(O)CCCCO/N=C(\C1CCCCC1)C(Cc1ccco1)n1ccnc1 (centres undefined)	–	280 nM	100 nM	–	–
O=C(O)CCCCCO/N=C(\Cn1ccnc1)c1ccccc1	–	74500 nM	> 1000 nM	2%	–
C/C(=N\OCCCCC(=O)O)C(Cc1ccccc1)n1ccnc1 (centres undefined)	–	23400 nM	200 nM	–	–
O=C(O)CCCCO/N=C(/c1ccccc1)C(Cc1ccc(F)cc1)n1ccnc1 (centres undefined)	–	530 nM	60 nM	–	280 nM
